# Compound activity from PubChem BioAssay.
# TIM10 inh: growth inhibitors of isogenic TIM10 control yeast, primary screen, counter-screen for tim10-1 yeast inhibitor project, luminescence, uHTS; S. cerevisiae TIM10 strain growth, BacTiter-Glo luminescence, 24 h; inhibition, % at 10 µM; 1.4% of 330,000 active; AID 463195, 2010;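 active = inhibition of 40% or more at the single tested concentration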;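 also: wild-type TIM10 isogenic control strain grown at permissive 25 °C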
# XBP1 UPR activ: activators of adaptive XBP1 UPR arm, primary screen, cell-based, CHO-XBP1 luciferase reporter, luminescence, uHTS | 0.33% of 330,000 active | IRE1-XBP1 UPR activation; percent of tunicamycin response, DMSO as zero | AID 463104, 2010 | activation, % at 20 µM;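 active = versus positive control, 20 µM dose yields 30% or more activation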;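 also: 100% = tunicamycin at 10 µg/mL and 0% = DMSO only wells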
#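 Test system: CHO-XBP1 luciferase reporter cells | Buffer or medium: Serum-containing F12 medium, 10% FBS | Schedule: 6 h compound exposure at 37 °C, 5% CO2 | Detection: Steady-Glo luciferase glow luminescence, 10 min after reagent addition | Read-out basis: Activation, % of tunicamycin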
# CHOP UPR activ: activators of apoptotic CHOP UPR arm, primary screen, cell-based, CHO-CHOP luciferase reporter, luminescence, uHTS; UPR activation; percent of tunicamycin response over DMSO baseline; activation, % at 10 µM; 0.34% of 330,000 active;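 active = at 10 µM dose, activation of 40% or more, normalized to positive control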;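 also: 100% = tunicamycin at 10 µg/mL and 0% = DMSO alone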
#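 System: CHO CHOP reporter cells. Amount: 500 cells per well. Buffer or medium: F12 medium, 10% FBS. Compound dosing: one dose, 10 µM in 0.5% DMSO. Incubation: 6 h compound exposure at 37 °C after overnight seeding. Technique: Steady-Glo luciferase luminescence. Benchmarks: tunicamycin and DMSO controls.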
# tim10-1 inh: growth inhibitors of tim10-1 mutant yeast, primary screen, luminescence, uHTS; S. cerevisiae tim10-1 ts strain growth, BacTiter-Glo, 24 h; inhibition, % at 20 µM; 2.2% of 330,000 active; AID 463190, 2010;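 active = inhibition of at least 40%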;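 also: mutant grown at 25 °C; 0% = DMSO wells with yeast and 100% = wells holding no yeast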
# tim23-1 inh: growth inhibitors of tim23-1 mutant yeast, primary screen, luminescence, uHTS; 1.3% of 330,000 active; S. cerevisiae tim23-1 growth, BacTiter-Glo luminescence, 24 h; inhibition, % at 20 µM;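 active = growth inhibition of the mutant yeast at or above 50%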;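 also: temperature-sensitive mutant grown at 25 °C; plate controls were DMSO-treated mutant yeast for no effect and medium wells lacking yeast for full effect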
# tim23-1 confirm: tim23-1 mutant yeast growth inhibitors, confirmation, luminescence, single concentration | 83% of 4,400 active | inhibition, % at 20 µM | shares compounds with tim23-1 inh | S. cerevisiae tim23-1 growth, BacTiter-Glo luminescence, 24 h;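 active = inhibition above about 39% in either of two replicate wells at 20 µM, limit read from the data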;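 also: temperature-sensitive tim23-1 mutant grown at 25 °C; 0% = DMSO wells with yeast and 100% = medium wells without yeast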
# The depositor's hits bear a star; x = no result shown; ! = not confirmed by another sample. The list is not random: actives were taken first. Their share in the collection is about 3.9%.
SMILES,TIM10 inh,XBP1 UPR activ,CHOP UPR activ,tim10-1 inh,tim23-1 inh,tim23-1 confirm
O=[N+]([O-])c1ccc(N/N=C/c2cccc(O)c2)cc1,6.4,5.2,5.6,38.6,83.3*,39.6*
O=C(NC(=S)Nc1ccccc1N1CCOCC1)c1ccco1,33.3,-0.5,3.7,38.6,54.7*,37.8
O=C(Cc1cnc2ncnn2c1)N1CCc2c([nH]c3ccccc23)C1c1ccccn1 (centres undefined),-10.8,-0.3,-1.5,-2.8,58.9*,3.0
O=S(=O)(c1cccs1)N1CCN(Cc2nc3ccccc3s2)CC1,23.6,-0.5,6.5,25.9,19.2,x
C=CCN(Cc1ccc(Cl)s1)C(=O)c1ccc(F)c(S(=O)(=O)N2CCOCC2)c1,6.0,0.2,-0.7,6.4,25.6,x
CC(C)Oc1cccc(C(=O)NC(=S)Nc2ccccc2)c1,25.8,-4.6,4.5,17.0,50.8*,35.8
c1ccc(-c2nc(-c3cccs3)[nH]c2-c2ccccc2)cc1,34.9,-0.5,1.7,27.2,10.3,x
c1ccc(-c2cn3c4c(sc3n2)CCCC4)cc1,33.7,-8.9,-7.6,24.4,54.8*,59.7*
CCCCN(C(=O)c1ccc(C)o1)c1c(N)n(CC(C)C)c(=O)[nH]c1=O,12.0,-1.4,-0.9,7.3,0.1,x
CCC(CC)C(=O)Nc1c(C(=O)N2CCN(c3ccccc3)CC2)oc2ccccc12,28.1,-3.3,0.3,39.0,51.2*,42.0*
CCn1c(O)c(C=NC2CCCC(C)C2C)sc1=S (centres undefined),23.4,1.6,3.8,35.5,50.7*,53.4*
Cc1ccc(/C=N/n2c(COc3ccccc3)n[nH]c2=S)cc1,35.7,0.2,-0.4,21.2,52.8*,27.5
O=C(Nc1ccc(C(=O)N2CCCc3ccccc32)cc1)c1cccs1,7.4,-1.7,4.0,4.1,51.9*,44.3*
O=C(NNC(=O)c1ccccc1O)c1cc2ccccc2o1,15.6,2.6,2.0,28.4,14.6,x
C=CCNC(=O)C(=O)Nc1ccc2c(c1)N(S(=O)(=O)c1cccs1)CCC2,35.0,0.3,1.0,34.7,51.5*,41.5*
COc1ccc(CN(CC(O)COc2cccc3[nH]cc(C)c23)C(C)(C)C)cc1 (centres undefined),-18.0,5.1,-0.9,-11.7,-7.5,x
O=C(CCc1ccccc1)Oc1ccccc1[N+](=O)[O-],36.5,1.5,1.2,30.0,57.2*,67.2*
N/C(CC(=O)Nc1ccc(F)cc1F)=N\OC(=O)c1cccs1,29.9,0.0,-0.7,33.7,61.0*,39.6*
O=C(Nc1cccc(NC(=O)c2ccco2)c1)c1ccccc1,-9.7,-1.3,1.4,-53.9,4.1,x
COc1cc(/C=C(/NC(C)=O)C(=O)O)cc(Cl)c1OCc1ccc(Br)cc1,1.2,-0.5,4.9,0.1,15.0,x
CCCCn1c(N)c(N(CC(C)C)C(=O)C2CCN(C(=O)c3ccc(F)cc3)CC2)c(=O)[nH]c1=O,-3.3,0.1,1.2,-1.4,-8.2,x
CC(C)CC(=O)NC(=S)Nc1ccccc1F,-10.6,0.1,4.2,15.9,26.8,x
Nc1ccc2nc(SCc3ccccc3F)sc2c1,5.5,-0.8,4.1,-11.7,63.1*,43.3*
CC(=O)Oc1ccc2c3c(c(=O)oc2c1)CCCC3,-2.0,-1.7,1.9,-21.0,10.7,x
O=[N+]([O-])c1cc(Cl)ccc1N1CCCCC1,6.2,-0.7,0.9,-1.8,1.0,x
SMILES,TIM10 inh,XBP1 UPR activ,CHOP UPR activ,tim10-1 inh,tim23-1 inh,tim23-1 confirm
O=[N+]([O-])/C(C(Cl)=C(Cl)Cl)=C(\Nc1ccc(F)cc1)n1cncn1,34.9,-0.4,-0.4,38.3,75.3*,19.9
COc1ccc(-n2c(SCC(=O)Nc3ccc(C(=O)O)cc3)nnc2-c2ccccc2)cc1OC,7.9,-1.4,2.7,-8.2,14.0,x
CC1=CC(C)(C)N2C(=O)C3(NCCc4c3[nH]c3ccccc43)c3cc(C)cc1c32 (centres undefined),12.4,-2.1,1.9,18.2,35.5,x
CCOC(=O)N1CCN(C(=O)/C(=C/c2ccc(N(C)C)cc2)NC(=O)c2ccccc2)CC1,9.2,-2.4,-0.3,-6.0,-10.4,x
COc1cc(CCCN2C(N)=NC[C@@H]2Cc2ccccc2)cc(OC)c1OC,12.4,-3.0,-1.4,5.3,7.2,x
Cc1nc(CSc2ccc(Br)cc2)cs1,8.9,-1.1,3.9,7.5,3.3,x
Cc1ccc(/C=N\Nc2cn[nH]c(=O)c2Cl)cc1,31.7,0.7,2.5,27.6,40.8,x
CCCN(CC(=O)Nc1ccccc1OC)C(=O)c1ccc2c(c1)NC(=O)C(C)S2 (centres undefined),1.3,-4.7,-0.8,-6.0,7.1,x
Cn1c(SCc2ccc(Br)cc2)nnc1-c1ccccn1,13.3,1.9,3.7,25.1,52.4*,11.2
CC1=NN(c2nc3ccccc3[nH]2)C(=O)C1Cc1ccccc1 (centres undefined),13.0,2.9,5.2,20.9,67.1*,56.4*
CC(C)CCOc1ccc(C2(C)NC(=O)NC2=O)cc1 (centres undefined),1.9,-3.8,-0.4,7.2,5.1,x
CC(C)N1CCc2c(sc(NC(=O)c3ccc([N+](=O)[O-])o3)c2C(N)=O)C1,-5.2,-5.6,5.7,28.5,15.7,x
Cc1ccc(S(=O)(=O)N2CCOCC2)cc1NCC(=O)Nc1ccc(OC(F)(F)F)cc1,-6.4,1.0,0.3,1.1,-8.6,x
CC1=CC(=O)c2ccccc2C1=O,6.5,-9.7,0.2,18.0,51.3*!,63.3*
Cc1ccc(S(=O)(=O)N2C[C@@H]3[C@H]4CC[C@H](C4)[C@@H]3[C@@H](C)[C@H]2C#N)cc1,0.0,-0.9,1.0,17.5,90.8*,39.8*
CCOc1ccc(/C=C/C(=O)c2c(O)c3ccccc3oc2=O)cc1,13.4,1.7,-0.9,5.0,76.0*,32.3
C=C1SC(Nc2c(C)cccc2C)=NC12CCCCC2,30.1,-1.9,0.4,26.3,50.2*,44.2*
CN1C(=O)/C(=C\c2ccco2)N=C1c1ccc(Cl)cc1Cl,30.1,0.9,0.4,19.9,70.6*,44.2*
COc1cc2cnc(-c3ccccc3)cc2cc1OC,7.7,20.7,3.2,-7.8,51.7*,44.5*
NS(=O)(=O)c1ccc(N=Nc2ccc(O)c3ncccc23)cc1,6.4,3.2,21.2,18.7,29.8,x
N#Cc1cc2c(nc1SCC(=O)Nc1sc3c(c1C#N)CCC3)CCC2,-9.3,5.6,3.9,1.9,-9.4,x
O=C1OC(/C=C/c2ccc(Cl)cc2)=NC/1=C/c1ccco1,24.0,-0.5,2.0,34.1,60.2*,41.9*
S=C(NCc1ccccn1)Nc1ccc(Cl)c(Cl)c1,27.1,-3.3,4.4,33.4,55.5*,46.3*
COCCN(CC(=O)Nc1cccc(C)c1C)C(=O)c1oc2ccccc2c1C,-1.7,-0.3,0.3,-5.5,10.8,x
